From ChEMBL document CHEMBL1125386, “Small atrial natriuretic peptide analogues: design, synthesis, and structural requirements for guanylate cyclase activation” (J Med Chem, 1992)
Where a SMILES comes first, the peptide text is derived from it. Bridges are numbered along the chain shown (N, C = ends).

Tests used:
Oryctolagus cuniculus [1] = species: Oryctolagus cuniculus; assay: Compound was evaluated for the intrinsic vasorelaxation (i.vr) in a standard tissue bath preparation using rabbit aortic rings precontracted with histamine; assay type: functional, Aorta
Summary of the method: (§1)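 Rabbit aortic rings (4–5 mm) in Krebs-Henseleit buffer, gassed 95:5 O2/CO2, pH 7.4, isometric tension, baseline 2 g held 2 h. Rings contracted with 3 μM histamine, then six cumulative half-log peptide increments over 90 min, range 10⁻⁸ to 10⁻⁴ M. Triplicate determinations.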

Oryctolagus cuniculus [2] = species: Oryctolagus cuniculus; assay: In vitro vasorelaxant potency at dose 10 e -8 to 10 e-4 M using rabbit aortic rings precontracted with histamine; assay type: functional; settings: Aorta; summary of the method: as §1
[3] = In vitro Biological half-life in crude homogenate of rabbit renal cortex; assay type: ADME, tissue-based, Oryctolagus cuniculus
[4] = system: Atrial natriuretic peptide receptor 1 (Oryctolagus cuniculus); assay: Binding affinity towards the low-affinity site atrionatriuretic peptide receptor 1 of rabbit adrenal membrane
[5] = system: Atrial natriuretic peptide receptor 1 (Oryctolagus cuniculus); assay: Binding affinity for low-affinity site Atrial natriuretic peptide receptor 1 of rabbit adrenal membrane; settings: Adrenal gland

Compound	EC50 (Oryctolagus cuniculus [2])	KL [5]	other results
H-SSCFGGR-OH			Intrinsic vasorelaxation (Oryctolagus cuniculus [1]): 0 fraction of rANP max
CC[C@H](C)[C@@H]1NC(=O)[C@H](CCCN=C(N)N)NC(=O)CNC(=O)CNC(=O)[C@H](Cc2ccccc2)NC(=O)CN(C)C(=O)[C@@H](NC(=O)[C@H](CO)NC(=O)[C@@H](N)CO)CSSC[C@@H](C(=O)N[C@@H](Cc2ccccc2)C(=O)N[C@@H](CCCN=C(N)N)C(=O)O)NC(=O)[C@H]([C@@H](C)CC)NC(=O)[C@H](CCCN=C(N)N)NC(=O)[C@H](CC(=O)O)NC1=O	> 1000 nM		
H-RIDRIG-OH			Intrinsic vasorelaxation (Oryctolagus cuniculus [1]): 0.7 fraction of rANP max
CC[C@H](C)[C@@H]1NC(=O)[C@H](CCCN=C(N)N)NC(=O)CNC(=O)CNC(=O)[C@@H](Cc2ccccc2)NC(=O)[C@@H](NC(=O)[C@H](CO)NC(=O)[C@@H](N)CO)CSSC[C@@H](C(=O)N[C@@H](Cc2ccccc2)C(=O)N[C@@H](CCCN=C(N)N)C(=O)O)NC(=O)[C@H]([C@@H](C)CC)NC(=O)[C@H](CCCN=C(N)N)NC(=O)[C@H](CC(=O)O)NC1=O	> 10000 nM		half-life [3]: 5.8 min
CC[C@H](C)[C@@H]1NC(=O)[C@H](CCCN=C(N)N)NC(=O)CNC(=O)CNC(=O)[C@H](Cc2ccccc2)NC(=O)[C@@H](NC(=O)[C@H](CO)NC(=O)[C@@H](N)CO)CSSC[C@@H](C(=O)N[C@@H](CC(N)=O)C(=O)N[C@@H](CO)C(=O)O)NC(=O)[C@H]([C@@H](C)CC)NC(=O)[C@H](CCCN=C(N)N)NC(=O)[C@H](CC(=O)O)NC1=O (H-SSCFGGRIDRICNS-OH; disulfide 3-12)	> 10000 nM		
H-FGGRIDRI-OH			Intrinsic vasorelaxation (Oryctolagus cuniculus [1]): 0.57 fraction of rANP max
CC[C@H](C)[C@@H]1NC(=O)[C@@H](CCCN=C(N)N)NC(=O)CNC(=O)CNC(=O)[C@@H](Cc2ccccc2)NC(=O)C(C(C)C)NC(=O)[C@H](NC(=O)[C@H](CO)NC(=O)[C@@H](N)CO)CSSC[C@H](C(=O)N[C@H](Cc2ccccc2)C(=O)N[C@H](CCCN=C(N)N)C(=O)O)NC(=O)[C@@H]([C@@H](C)CC)NC(=O)[C@H](CCCN=C(N)N)NC(=O)[C@@H](CC(=O)O)NC1=O (stereo in doubt)	24 nM		KL [4]: 130 nM
CC[C@H](C)[C@@H]1NC(=O)[C@@H](CCCN=C(N)N)NC(=O)CNC(=O)CNC(=O)[C@@H](C2CCCCC2)NC(=O)[C@H](NC(=O)[C@@H](CO)NC(=O)[C@H](N)CO)CSSC[C@H](C(=O)O)NC(=O)[C@@H](CCCN=C(N)N)NC(=O)[C@H](Cc2ccccc2)NC(=O)[C@@H]([C@@H](C)CC)NC(=O)[C@H](CCCN=C(N)N)NC(=O)[C@@H](CC(=O)O)NC1=O		160 nM	
CC[C@H](C)[C@@H]1NC(=O)[C@@H](CCCN=C(N)N)NC(=O)CNC(=O)CNC(=O)[C@@H](C2CCCCC2)NC(=O)[C@H](NC(=O)[C@H](N)CCCN=C(N)N)CSSC[C@H](C(N)=O)NC(=O)[C@@H](CCCN=C(N)N)NC(=O)[C@H]2Cc3ccccc3CN2C(=O)[C@@H]([C@@H](C)CC)NC(=O)[C@H](CCCN=C(N)N)NC(=O)[C@@H](CC(=O)O)NC1=O		96 nM	
CC[C@H](C)[C@@H]1NC(=O)[C@@H](CCCN=C(N)N)NC(=O)CNC(=O)CNC(=O)[C@@H](C2CCCCC2)NC(=O)CCSSC[C@H](C(N)=O)NC(=O)[C@H](CCCN=C(N)N)NC(=O)[C@H](Cc2ccccc2)NC(=O)[C@@H]([C@@H](C)CC)NC(=O)[C@H](CCCN=C(N)N)NC(=O)[C@@H](CC(=O)O)NC1=O		380 nM	
CC[C@H](C)[C@@H]1NC(=O)[C@H](CCCN=C(N)N)NC(=O)CNC(=O)CNC(=O)[C@H](Cc2ccccc2)NC(=O)CNC(=O)[C@@H](NC(=O)[C@H](CO)NC(=O)[C@@H](N)CO)CSSC[C@@H](C(=O)N[C@@H](Cc2ccccc2)C(=O)N[C@@H](CCCN=C(N)N)C(=O)O)NC(=O)[C@H]([C@@H](C)CC)NC(=O)[C@H](CCCN=C(N)N)NC(=O)[C@H](CC(=O)O)NC1=O	120 nM		half-life [3]: 3.2 min
CC[C@H](C)[C@@H]1NC(=O)[C@H](CCCN=C(N)N)NC(=O)[C@H](CC(=O)O)NC(=O)[C@H]([C@@H](C)CC)NC(=O)[C@H](CCCN=C(N)N)NC(=O)CNC(=O)CNC(=O)[C@H](Cc2ccccc2)NC(=O)[C@@H](NC(=O)[C@H](CO)NC(=O)[C@@H](N)CO)CSSC[C@@H](C(=O)O)NC1=O (H-SSCFGGRIDRIC-OH; disulfide 3-12)	5200 nM		
CC(C)C[C@@H]1NC(=O)[C@@H](CCCN=C(N)N)NC(=O)CNC(=O)CNC(=O)[C@@H](Cc2ccccc2)NC(=O)[C@@H](C)NC(=O)[C@H](NC(=O)[C@H](CO)NC(=O)[C@@H](N)CO)CSSC[C@H](C(=O)N[C@H](Cc2ccccc2)C(=O)N[C@H](CCCN=C(N)N)C(=O)O)NC(=O)[C@@H](CC(C)C)NC(=O)[C@H](CCCN=C(N)N)NC(=O)[C@@H](CC(=O)O)NC1=O		680 nM	
CC[C@H](C)[C@@H]1NC(=O)[C@@H](CCCN=C(N)N)NC(=O)CNC(=O)CNC(=O)[C@@H](C2CCCCC2)NC(=O)[C@H](NC(=O)[C@H](N)CCCN=C(N)N)CSSC[C@H](C(N)=O)NC(=O)[C@@H](C)NC(=O)CNC(=O)[C@@H]([C@@H](C)CC)NC(=O)[C@H](CCCN=C(N)N)NC(=O)[C@@H](CC(=O)O)NC1=O		1200 nM	
CC[C@H](C)[C@@H]1NC(=O)[C@H](CCCN=C(N)N)NC(=O)[C@H](CC(=O)O)NC(=O)[C@H]([C@@H](C)CC)NC(=O)[C@H](CCCN=C(N)N)NC(=O)CNC(=O)CNC(=O)[C@H](Cc2ccccc2)NC(=O)[C@@H](N)CSSC[C@@H](C(=O)O)NC1=O (H-CFGGRIDRIC-OH; disulfide 1-10)	3800 nM		
CC[C@H](C)[C@@H]1NC(=O)[C@@H](CCCN=C(N)N)NC(=O)CNC(=O)CNC(=O)[C@@H](C2CCCCC2)NC(=O)[C@H](N)CSSC[C@H](C(N)=O)NC(=O)[C@@H](CCCN=C(N)N)NC(=O)[C@H](Cc2ccccc2)NC(=O)[C@@H](C)NC(=O)[C@H](CCCN=C(N)N)NC(=O)[C@@H](CC(=O)O)NC1=O		800 nM	
CC[C@H](C)[C@@H]1NC(=O)[C@H](CCCN=C(N)N)NC(=O)CNC(=O)CNC(=O)[C@H](Cc2ccccc2)NC(=O)[C@@H](CC2CCCCC2)NC(=O)[C@@H](NC(=O)[C@H](CO)NC(=O)[C@@H](N)CO)CSSC[C@@H](C(=O)N[C@@H](Cc2ccccc2)C(=O)N[C@@H](CCCN=C(N)N)C(=O)O)NC(=O)[C@H]([C@@H](C)CC)NC(=O)[C@H](CCCN=C(N)N)NC(=O)[C@H](CC(=O)O)NC1=O	430 nM		
CC[C@H](C)[C@@H]1NC(=O)[C@@H](CCCN=C(N)N)NC(=O)CNC(=O)CNC(=O)[C@@H](Cc2ccccc2)NC(=O)[C@H](NC(=O)[C@H](N)CCCN=C(N)N)CSSC[C@H](C(=O)O)NC(=O)[C@@H](CCCN=C(N)N)NC(=O)[C@H](Cc2ccccc2)NC(=O)[C@@H]([C@@H](C)CC)NC(=O)[C@H](CCCN=C(N)N)NC(=O)[C@@H](CC(C)C)NC1=O		680 nM	
CC[C@H](C)[C@@H]1NC(=O)[C@H](CCCN=C(N)N)NC(=O)CNC(=O)CNC(=O)[C@H](Cc2ccccc2)NC(=O)[C@@H](NC(=O)[C@H](CO)NC(=O)[C@@H](N)CO)CSSC[C@@H](C(=O)N[C@@H](Cc2ccccc2)C(=O)N[C@@H](CCCN=C(N)N)C(=O)O)NC(=O)[C@H]([C@@H](C)CC)NC(=O)[C@H](CCCN=C(N)N)NC(=O)[C@H](CC(=O)O)NC1=O	3000 nM		half-life [3]: 4.7 min
H-SSCFG-OH			Intrinsic vasorelaxation (Oryctolagus cuniculus [1]): 0.03 fraction of rANP max
CC[C@H](C)[C@@H]1NC(=O)[C@@H](CCCN=C(N)N)NC(=O)CNC(=O)CNC(=O)[C@@H](C2CCCCC2)NC(=O)CCSSC[C@@H](C(N)=O)NC(=O)[C@@H](CCCN=C(N)N)NC(=O)[C@H](Cc2ccccc2)NC(=O)[C@@H]([C@@H](C)CC)NC(=O)[C@H](CCCN=C(N)N)NC(=O)[C@@H](CC(=O)O)NC1=O		1900 nM	
CC[C@H](C)[C@@H]1NC(=O)[C@H](CCCN=C(N)N)NC(=O)CNC(=O)CNC(=O)[C@H](Cc2ccccc2)NC(=O)[C@@H](N)CSSC[C@@H](C(=O)N[C@@H](Cc2ccccc2)C(=O)N[C@@H](CCCN=C(N)N)C(=O)O)NC(=O)[C@H]([C@@H](C)CC)NC(=O)[C@H](CCCN=C(N)N)NC(=O)[C@H](CC(=O)O)NC1=O (H-CFGGRIDRICFR-OH; disulfide 1-10)	4900 nM		
CC[C@H](C)[C@@H]1NC(=O)[C@H]2CCCCNC(=O)C[C@@H](NC1=O)C(=O)N[C@@H](CCCN=C(N)N)C(=O)N[C@H]([C@@H](C)CC)C(=O)N[C@@H](Cc1ccccc1)C(=O)N[C@H](CCCN=C(N)N)C(=O)N[C@@H](C(N)=O)CSSC[C@@H](NC(=O)[C@H](N)CCCN=C(N)N)C(=O)N[C@H](C1CCCCC1)C(=O)NCC(=O)NCC(=O)N2		58 nM	
NC(=O)C[C@H](N)C(=O)N[C@@H](CO)C(=O)N[C@@H](Cc1ccccc1)C(=O)N[C@@H](CCCN=C(N)N)C(=O)O (H-NSFR-OH)			Intrinsic vasorelaxation (Oryctolagus cuniculus [1]): 0.16 fraction of rANP max
CC[C@H](C)[C@H]1NC(=O)[C@H](CCCN=C(N)N)NC(=O)[C@@H](CC(=O)O)NC(=O)[C@H](Cc2ccccc2)NC(=O)[C@@H](CCCN=C(N)N)NC(=O)CNC(=O)CNC(=O)[C@@H](C2CCCCC2)NC(=O)[C@H](NC(=O)[C@H](N)CCCN=C(N)N)CSSC[C@H](C(N)=O)NC(=O)[C@@H](CCCN=C(N)N)NC(=O)[C@H](Cc2ccccc2)NC1=O		680 nM	
CC[C@H](C)[C@@H]1NC(=O)[C@H](CCCN=C(N)N)NC(=O)CNC(=O)CNC(=O)[C@H](Cc2ccccc2)NC(=O)CCNC(=O)[C@@H](NC(=O)[C@H](CO)NC(=O)[C@@H](N)CO)CSSC[C@@H](C(=O)N[C@@H](Cc2ccccc2)C(=O)N[C@@H](CCCN=C(N)N)C(=O)O)NC(=O)[C@H]([C@@H](C)CC)NC(=O)[C@H](CCCN=C(N)N)NC(=O)[C@H](CC(=O)O)NC1=O	1800 nM		
CC[C@H](C)[C@@H]1NC(=O)[C@@H](CCCN=C(N)N)NC(=O)CNC(=O)CNC(=O)[C@@H](C2CCCCC2)NC(=O)[C@H](NC(=O)[C@H](N)CCCN=C(N)N)CSSC[C@H](C(N)=O)NC(=O)[C@@H](CCCN=C(N)N)NC(=O)[C@H](Cc2ccccc2)NC(=O)[C@@H]([C@@H](C)CC)NC(=O)[C@H](CCCN=C(N)N)NC(=O)CNC1=O		260 nM	
